Calls of active or inactive are those of the source. No cut-off for these calls is given here.
Tests used:
[1] = molecular target: T1, Peroxisome proliferator-activated receptor gamma (Homo sapiens) (UniProt P37231); conditions: dose 50.0 µM
T1 sequence (whole entry): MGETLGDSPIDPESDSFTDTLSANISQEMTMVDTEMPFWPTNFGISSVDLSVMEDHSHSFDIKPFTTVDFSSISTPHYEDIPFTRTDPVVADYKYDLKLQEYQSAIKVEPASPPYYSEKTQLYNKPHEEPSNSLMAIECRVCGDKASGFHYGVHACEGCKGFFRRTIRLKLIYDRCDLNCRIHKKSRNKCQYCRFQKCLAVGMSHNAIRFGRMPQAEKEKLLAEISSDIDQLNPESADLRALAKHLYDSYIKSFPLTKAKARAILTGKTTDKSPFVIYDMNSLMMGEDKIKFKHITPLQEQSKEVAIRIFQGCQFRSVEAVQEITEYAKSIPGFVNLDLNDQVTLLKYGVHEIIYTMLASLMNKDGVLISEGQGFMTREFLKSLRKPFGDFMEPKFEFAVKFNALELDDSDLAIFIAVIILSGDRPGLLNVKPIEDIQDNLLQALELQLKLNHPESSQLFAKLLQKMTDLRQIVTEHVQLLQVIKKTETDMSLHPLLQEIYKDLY

[2] = molecular target: T1, Peroxisome proliferator-activated receptor gamma (Homo sapiens); test: Stabilization of human PPARgamma LBD assessed as change in melting temperature at 50 uM by thermal shift assay
Danio rerio [3] = test: In vivo agonist activity at human GFP-tagged PPARgamma in transgenic zebrafish assessed as increase in GFP expression in tail bud at 0.1 uM measured after 14 hrs by microscopy
Danio rerio [4] = test: In vivo agonist activity at human GFP-tagged PPARgamma in transgenic zebrafish assessed as increase in GFP expression in CNS at 1 uM measured after 14 days by microscopy; format: functional, organism-based; conditions: time 14.0 day
Danio rerio [5] = test: In vivo agonist activity at human GFP-tagged PPARgamma in transgenic zebrafish assessed as increase in GFP expression in muscle at 1 uM measured after 14 days by microscopy; format: functional, organism-based; conditions: time 14.0 day
Danio rerio [6] = test: In vivo agonist activity at human GFP-tagged PPARalpha in transgenic zebrafish assessed as increase in GFP expression in brain at 1.5 uM measured after 14 hrs by microscopy
Danio rerio [7] = test: In vivo agonist activity at human GFP-tagged PPARalpha in transgenic zebrafish assessed as increase in GFP expression in heart at 1.5 uM measured after 14 hrs by microscopy
Danio rerio [8] = test: In vivo agonist activity at human GFP-tagged PPARalpha in transgenic zebrafish assessed as increase in GFP expression in muscle at 1.5 uM measured after 14 hrs by microscopy
Danio rerio [9] = test: In vivo agonist activity at human GFP-tagged PPARalpha in transgenic zebrafish assessed as increase in GFP expression in yolk sac at 1.5 uM measured after 14 hrs by microscopy
[10] = molecular target: T2, Peroxisome proliferator-activated receptor alpha (Mus musculus) (UniProt P23204); test: Agonist activity at human PPARalpha in mouse hepatocytes assessed as induction of fabp1 mRNA expression at 50 uM incubated for 16 hrs by quantitative real-time PCR analysis; format: cell-based; conditions: Hepatocyte, filed as agonist
T2 sequence (whole entry): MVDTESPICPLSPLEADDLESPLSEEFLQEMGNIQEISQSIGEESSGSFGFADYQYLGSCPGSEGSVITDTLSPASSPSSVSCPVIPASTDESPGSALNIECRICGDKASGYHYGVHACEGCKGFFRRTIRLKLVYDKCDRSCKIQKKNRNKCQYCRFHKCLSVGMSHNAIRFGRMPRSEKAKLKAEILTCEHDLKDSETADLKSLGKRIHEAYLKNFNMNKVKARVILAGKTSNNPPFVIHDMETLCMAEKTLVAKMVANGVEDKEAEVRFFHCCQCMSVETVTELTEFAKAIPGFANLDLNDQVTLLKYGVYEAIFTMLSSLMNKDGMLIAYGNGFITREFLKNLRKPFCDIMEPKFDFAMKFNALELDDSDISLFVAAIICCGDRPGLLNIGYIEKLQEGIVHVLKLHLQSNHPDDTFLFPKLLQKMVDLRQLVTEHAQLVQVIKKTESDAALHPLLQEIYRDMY
Method in brief: (§1)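 Collagenase-perfused mouse primary hepatocytes from WT mice, plated 2 h in attachment medium, overnight in M199 with 5% charcoal-stripped FBS and 1 nM insulin. Treated next day in serum-free M199 with 50 μM compound for 16 h. RNA qPCR (SYBR Green), comparative Ct method.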

[11] = molecular target: T2, Peroxisome proliferator-activated receptor alpha (Mus musculus); test: Agonist activity at human PPARalpha in mouse hepatocytes assessed as induction of cd36 mRNA expression at 50 uM incubated for 16 hrs by quantitative real-time PCR analysis; format: cell-based; conditions: Hepatocyte, filed as agonist
Method in brief: as §1

[12] = molecular target: T2, Peroxisome proliferator-activated receptor alpha (Mus musculus); test: Agonist activity at human PPARalpha in mouse hepatocytes assessed as induction of Fgf21 mRNA expression at 50 uM incubated for 16 hrs by quantitative real-time PCR analysis; format: cell-based; conditions: Hepatocyte, filed as agonist
Method in brief: as §1

[13] = molecular target: T2, Peroxisome proliferator-activated receptor alpha (Mus musculus); test: Agonist activity at human PPARalpha in mouse hepatocytes assessed as induction of Pdk4 mRNA expression at 50 uM incubated for 16 hrs by quantitative real-time PCR analysis; format: cell-based; conditions: Hepatocyte, filed as agonist
Method in brief: as §1

Danio rerio [14] = test: In vivo agonist activity at human GFP-tagged PPARalpha in transgenic zebrafish assessed as increase in GFP expression in CNS at 5 uM measured after 14 hrs by microscopy
Danio rerio [15] = test: In vivo agonist activity at human GFP-tagged PPARalpha in transgenic zebrafish assessed as increase in GFP expression in heart at 5 uM measured after 14 hrs by microscopy
Danio rerio [16] = test: In vivo agonist activity at human GFP-tagged PPARalpha in transgenic zebrafish assessed as increase in GFP expression in retina at 5 uM measured after 14 hrs by microscopy
Danio rerio [17] = test: In vivo agonist activity at human GFP-tagged PPARalpha in transgenic zebrafish assessed as increase in GFP expression in muscle at 5 uM measured after 14 hrs by microscopy
Danio rerio [18] = test: In vivo agonist activity at human GFP-tagged PPARalpha in transgenic zebrafish assessed as increase in GFP expression in epidermis at 5 uM measured after 14 hrs by microscopy
[19] = Metabolic stability in C57BL/6 mouse liver microsomes assessed as half life; format: ADME, Microsome; conditions: time 2 min
[20] = Metabolic stability in C57BL/6 mouse liver microsomes assessed as parent compound remaining incubated for 120 mins; format: ADME, Microsome; conditions: read-out: Stability
[21] = molecular target: T3, Peroxisome proliferator-activated receptor alpha (Homo sapiens) (UniProt Q07869); test: Agonist activity at human PPARalpha transfected in HEK293 cells assessed as relative luciferase unit at 50 uM measured after 16 hrs by luciferase reporter gene assay; format: cell-based; conditions: filed as agonist
T3 sequence (whole entry): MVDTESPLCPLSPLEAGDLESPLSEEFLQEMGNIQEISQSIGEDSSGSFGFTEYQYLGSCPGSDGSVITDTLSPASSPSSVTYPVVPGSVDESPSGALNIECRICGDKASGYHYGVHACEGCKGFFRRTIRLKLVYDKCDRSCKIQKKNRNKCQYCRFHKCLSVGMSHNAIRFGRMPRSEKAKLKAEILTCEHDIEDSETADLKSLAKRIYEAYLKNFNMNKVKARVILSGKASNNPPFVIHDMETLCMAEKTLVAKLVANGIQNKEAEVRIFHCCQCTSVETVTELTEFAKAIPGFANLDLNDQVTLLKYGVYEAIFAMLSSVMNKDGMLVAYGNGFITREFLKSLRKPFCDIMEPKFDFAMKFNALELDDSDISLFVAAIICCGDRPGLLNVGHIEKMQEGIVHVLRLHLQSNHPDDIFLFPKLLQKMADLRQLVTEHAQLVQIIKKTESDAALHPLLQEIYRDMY
Method in brief: (§2)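 GAL4-hPPAR (α or γ) plus UAS-luciferase and β-galactosidase transiently co-transfected into HEK293 cells, then treated with 50 μM compound for 16 h. RLU = luciferase/β-galactosidase × time, vehicle (DMSO) set to 1. Mean ± SD, N = 3; one-way ANOVA with Holm–Šidák vs vehicle.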

[22] = molecular target: T1, Peroxisome proliferator-activated receptor gamma (Homo sapiens); test: Agonist activity at human PPARgamma transfected in HEK293 cells assessed as relative luciferase unit at 50 uM measured after 16 hrs by luciferase reporter gene assay; format: cell-based; conditions: filed as agonist
Method in brief: as §2

[23] = molecular target: T4, Peroxisome proliferator-activated receptor gamma (Mus musculus) (UniProt P37238); test: Agonist activity at human PPARgamma in mouse 3T3-L1 cells assessed as induction of adipogenic differentiation at 25 uM measured after 11 days by Oil Red O staining analysis; format: cell-based; conditions: filed as agonist, time 11.0 day
T4 sequence (whole entry): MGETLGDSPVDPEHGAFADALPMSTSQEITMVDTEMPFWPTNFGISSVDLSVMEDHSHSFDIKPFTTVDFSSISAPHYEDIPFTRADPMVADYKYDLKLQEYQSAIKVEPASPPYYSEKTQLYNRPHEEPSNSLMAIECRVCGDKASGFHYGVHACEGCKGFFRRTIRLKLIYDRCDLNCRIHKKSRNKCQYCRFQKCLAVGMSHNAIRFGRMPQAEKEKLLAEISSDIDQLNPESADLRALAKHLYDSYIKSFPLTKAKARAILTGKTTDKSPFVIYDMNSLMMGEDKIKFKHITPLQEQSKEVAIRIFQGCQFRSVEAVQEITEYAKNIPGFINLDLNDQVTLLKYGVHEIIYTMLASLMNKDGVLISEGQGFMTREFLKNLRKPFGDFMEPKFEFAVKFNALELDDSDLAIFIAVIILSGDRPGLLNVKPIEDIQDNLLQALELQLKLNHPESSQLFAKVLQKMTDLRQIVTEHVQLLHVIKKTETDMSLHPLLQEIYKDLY
Method in brief: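 3T3-L1 cells differentiated for 11 days (IBMX/dexamethasone/insulin induction, then insulin, then maintenance medium) with 25 μM compound or 10 μM rosiglitazone from day 0. Cells formalin-fixed and stained with 0.6% Oil Red O. Lipid quantified spectrophotometrically after dye extraction.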

[24] = molecular target: T5, Peroxisome proliferator-activated receptor alpha (Homo sapiens, UniProt Q07869); test: Agonist activity at human PPARalpha expressed in HEK293 cells by luciferase/beta-galactosidase reporter gene assay; format: cell-based
T5 sequence (Q07869 whole entry): T3 sequence (whole entry)
Method in brief: (§3)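 HEK293 cells in charcoal-stripped FBS, calcium phosphate co-transfected with GAL4-hPPAR LBD fusion, UAS-luciferase and β-galactosidase. Ligand added 6–8 h post transfection, full dose–response, harvested 14–16 h later. Luciferase normalized to β-galactosidase.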

[25] = molecular target: T6, Peroxisome proliferator-activated receptor gamma (Homo sapiens, UniProt P37231); test: Agonist activity at human PPARgamma expressed in HEK293 cells by luciferase/beta-galactosidase reporter gene assay; format: cell-based
T6 sequence (P37231 whole entry): T1 sequence (whole entry)
Method in brief: as §3

[26] = molecular target: T3, Peroxisome proliferator-activated receptor alpha (Homo sapiens); test: Agonist activity at human PPARalpha expressed in HEK293 cells assessed as maximal activity by luciferase/beta-galactosidase reporter gene assay relative to GW7647; format: cell-based
Method in brief: as §3

[27] = molecular target: T1, Peroxisome proliferator-activated receptor gamma (Homo sapiens); test: Agonist activity at human PPARgamma expressed in HEK293 cells assessed as maximal activity by luciferase/beta-galactosidase reporter gene assay relative to rosiglitazone; format: cell-based
Method in brief: as §3

[28] = molecular target: T3, Peroxisome proliferator-activated receptor alpha (Homo sapiens); test: Stabilization of human PPARalpha LBD assessed as change in melting temperature at 25 uM by thermal shift assay
Method in brief: (§4)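 Purified hPPAR LBD at 1 mg/mL (∼25 μM) with ligand (α-LBD at 25 μM; γ- and δ-LBD at 50 μM). Static light scattering at 473 nm from 25 to 70 °C in 0.5 °C steps, 1 °C/min. Tm from four-parameter fit; ΔTm relative to DMSO; mean ± SEM, N = 3.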

[29] = molecular target: T7, Peroxisome proliferator-activated receptor delta (Homo sapiens) (UniProt Q03181); test: Stabilization of human PPARdelta LBD assessed as change in melting temperature at 50 uM by thermal shift assay
T7 sequence (whole entry): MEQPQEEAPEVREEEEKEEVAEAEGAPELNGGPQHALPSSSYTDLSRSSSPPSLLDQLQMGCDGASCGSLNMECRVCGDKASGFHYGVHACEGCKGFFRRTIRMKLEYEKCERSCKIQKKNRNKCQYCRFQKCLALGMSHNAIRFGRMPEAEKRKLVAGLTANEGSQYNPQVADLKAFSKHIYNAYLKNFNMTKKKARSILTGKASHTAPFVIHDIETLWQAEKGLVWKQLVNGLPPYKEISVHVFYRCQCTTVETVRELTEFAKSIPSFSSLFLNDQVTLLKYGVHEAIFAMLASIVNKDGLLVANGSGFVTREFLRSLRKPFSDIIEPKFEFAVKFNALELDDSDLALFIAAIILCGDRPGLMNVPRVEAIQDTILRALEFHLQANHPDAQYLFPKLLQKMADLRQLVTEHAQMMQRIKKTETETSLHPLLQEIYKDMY

Danio rerio [30] = test: In vivo agonist activity at human GFP-tagged PPARalpha in transgenic zebrafish assessed as increase in GFP expression in brain at 8.9 uM measured after 14 hrs by microscopy
[31] = molecular target: T7, Peroxisome proliferator-activated receptor delta (Homo sapiens); test: Stabilization of human PPARdelta LBD assessed as change in melting temperature at 50 uM by thermal shift assay
Method in brief: as §4

SMILES: CN(CCOc1ccc(CC2SC(=O)NC2=O)cc1)c1ccccn1 (configuration not stated)
- ΔTm [1]: 5 °C
- ΔTm [2]: 5 °C
- Activity (Danio rerio [3]): Active

SMILES: Cc1cc(SCc2sc(-c3ccc(C(F)(F)F)c(F)c3)nc2C)ccc1OCC(=O)O
- Activity (Danio rerio [4]): Active
- Activity (Danio rerio [5]): Active
- Activity (Danio rerio [6]): Active
- Activity (Danio rerio [7]): Active
- Activity (Danio rerio [8]): Active
- Activity (Danio rerio [9]): Active

SMILES: Cc1cccc(Nc2cc(Cl)nc(SCC(=O)O)n2)c1C
- Activity [10]: Active
- Activity [11]: Active
- Activity [12]: Active
- Activity [13]: Active
- Activity (Danio rerio [14]): Active
- Activity (Danio rerio [15]): Active
- Activity (Danio rerio [16]): Active
- Activity (Danio rerio [17]): Active
- Activity (Danio rerio [18]): Active

SMILES: CCCCCCCCCCCCCCCc1cccc(OC(C)(C)C(=O)OCC)c1
- half-life [19]: 5.58 h
- remaining at 2 h [20]: 78%
- Activity [21]: Active
- Activity [22]: Active
- Activity [23]: Active
- EC50 [24]: 8.9 µM
- EC50 [25]: 3.9 µM
- Emax [26]: 5%
- Emax [27]: 30%
- ΔTm [28]: 0.6 °C
- ΔTm [2]: 0.2 °C
- ΔTm [29]: 0.5 °C
- Activity (Danio rerio [30]): Active

SMILES: O=C(O)COc1ccc(SCC=C(c2ccc(Br)cc2)c2ccc(Br)cc2)cc1Cl
- ΔTm [31]: 7.7 °C
